# In ChEMBL document CHEMBL2157880, “Synthesis, antimycobacterial and antibacterial activity of ciprofloxacin derivatives containing a N-substituted benzyl moiety” (2012):
# How the values were obtained:
# Format in all cases: functional
# Staphylococcus aureus [1] = assay: Antibacterial activity against methicillin-resistant Staphylococcus aureus 10-13 after 18 to 24 hrs by NCCLS method
# How it was run: (§1)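 Incubated at 35 °C for 18–24 h under NCCLS (M100-S11) standards. MIC was read as the lowest concentration giving complete inhibition of visible bacterial growth.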
# Staphylococcus aureus [2] = assay: Antibacterial activity against methicillin-sensitive Staphylococcus aureus 10-11 after 18 to 24 hrs by NCCLS method
# How it was run: (§2)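 Standard NCCLS (M100-S11) MIC testing against Gram-positive and Gram-negative strains. Plates were incubated at 35 °C for 18–24 h. The MIC was read as the lowest concentration giving complete inhibition of visible bacterial growth.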
# Enterococcus faecalis [3] = assay: Antibacterial activity against Enterococcus faecalis 10-7 after 18 to 24 hrs by NCCLS method; how it was run: as §2
# Pseudomonas aeruginosa [4] = assay: Antibacterial activity against Pseudomonas aeruginosa 10-18 after 18 to 24 hrs by NCCLS method; how it was run: as §2
# Klebsiella pneumoniae [5] = assay: Antibacterial activity against extended spectrum beta-lactamases producing Klebsiella pneumoniae 10-2 after 18 to 24 hrs by NCCLS method; how it was run: as §2
# Escherichia coli [6] = assay: Antibacterial activity against extended spectrum beta-lactamases producing Escherichia coli 10-2 after 18 to 24 hrs by NCCLS method; how it was run: as §2
# [7] = system: Mycobacterium tuberculosis; assay: Antimycobacterial activity against Mycobacterium tuberculosis H37Rv ATCC 27294 by microplate alamar blue assay
# How it was run: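 Microplate Alamar Blue fluorescence assay on strain H37Rv ATCC 27294. MIC was the lowest concentration cutting fluorescence by ≥90% against the mean of replicate bacterium-only controls.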
# [8] = system: Staphylococcus epidermidis; assay: Antibacterial activity against methicillin-resistant Staphylococcus epidermidis 10-10 after 18 to 24 hrs by NCCLS method; how it was run: as §1
# Enterococcus faecalis [9] = assay: Antibacterial activity against Enterococcus faecalis 10-5 after 18 to 24 hrs by NCCLS method; how it was run: as §2
# Streptococcus pneumoniae [10] = assay: Antibacterial activity against Streptococcus pneumoniae 10-6 after 18 to 24 hrs by NCCLS method; how it was run: as §2
# Pseudomonas aeruginosa [11] = assay: Antibacterial activity against Pseudomonas aeruginosa 10-5 after 18 to 24 hrs by NCCLS method; how it was run: as §2
# Staphylococcus aureus [12] = assay: Antibacterial activity against methicillin-resistant Staphylococcus aureus 10-15 after 18 to 24 hrs by NCCLS method; how it was run: as §1
# Staphylococcus aureus [13] = assay: Antibacterial activity against Staphylococcus aureus ATCC 2592 after 18 to 24 hrs by NCCLS method; how it was run: as §2
# Streptococcus pneumoniae [14] = assay: Antibacterial activity against Streptococcus pneumoniae 10-1 after 18 to 24 hrs by NCCLS method; how it was run: as §2
# Klebsiella pneumoniae [15] = assay: Antibacterial activity against Klebsiella pneumoniae 10-2 after 18 to 24 hrs by NCCLS method; how it was run: as §2
# Staphylococcus aureus [16] = assay: Antibacterial activity against methicillin-resistant Staphylococcus aureus 10-11 after 18 to 24 hrs by NCCLS method; how it was run: as §1
# Klebsiella pneumoniae [17] = assay: Antibacterial activity against extended spectrum beta-lactamases producing Klebsiella pneumoniae 10-1 after 18 to 24 hrs by NCCLS method; how it was run: as §2
# Escherichia coli [18] = assay: Antibacterial activity against Escherichia coli 10-2 after 18 to 24 hrs by NCCLS method; how it was run: as §2
# Klebsiella pneumoniae [19] = assay: Antibacterial activity against Klebsiella pneumoniae 10-3 after 18 to 24 hrs by NCCLS method; how it was run: as §2
# Escherichia coli [20] = assay: Antibacterial activity against Escherichia coli 10-3 after 18 to 24 hrs by NCCLS method; how it was run: as §2
# Pseudomonas aeruginosa [21] = assay: Antibacterial activity against Pseudomonas aeruginosa 10-15 after 18 to 24 hrs by NCCLS method; how it was run: as §2
# Klebsiella pneumoniae [22] = assay: Antibacterial activity against extended spectrum beta-lactamases producing Klebsiella pneumoniae 10-3 after 18 to 24 hrs by NCCLS method; how it was run: as §2
# Staphylococcus aureus [23] = assay: Antibacterial activity against methicillin-sensitive Staphylococcus aureus 10-14 after 18 to 24 hrs by NCCLS method; how it was run: as §2
# Escherichia coli [24] = assay: Antibacterial activity against extended spectrum beta-lactamases producing Escherichia coli 10-4 after 18 to 24 hrs by NCCLS method; how it was run: as §2
# [25] = system: Staphylococcus epidermidis; assay: Antibacterial activity against methicillin-sensitive Staphylococcus epidermidis 10-11 after 18 to 24 hrs by NCCLS method; how it was run: as §2
# Klebsiella pneumoniae [26] = assay: Antibacterial activity against Klebsiella pneumoniae 10-4 after 18 to 24 hrs by NCCLS method; how it was run: as §2
# [27] = system: Staphylococcus epidermidis; assay: Antibacterial activity against methicillin-resistant Staphylococcus epidermidis 10-13 after 18 to 24 hrs by NCCLS method; how it was run: as §1
# Escherichia coli [28] = assay: Antibacterial activity against Escherichia coli ATCC 25922 after 18 to 24 hrs by NCCLS method; how it was run: as §2
# Enterococcus faecium [29] = assay: Antibacterial activity against Enterococcus faecium 10-6 after 18 to 24 hrs by NCCLS method; how it was run: as §2
# Pseudomonas aeruginosa [30] = assay: Antibacterial activity against Pseudomonas aeruginosa 10-20 after 18 to 24 hrs by NCCLS method; how it was run: as §2
# Enterococcus faecium [31] = assay: Antibacterial activity against Enterococcus faecium 10-9 after 18 to 24 hrs by NCCLS method; how it was run: as §2
# Pseudomonas aeruginosa [32] = assay: Antibacterial activity against Pseudomonas aeruginosa 10-9 after 18 to 24 hrs by NCCLS method; how it was run: as §2
# Enterococcus faecalis [33] = assay: Antibacterial activity against Enterococcus faecalis 10-6 after 18 to 24 hrs by NCCLS method; how it was run: as §2
# Staphylococcus aureus [34] = assay: Antibacterial activity against methicillin-sensitive Staphylococcus aureus 10-13 after 18 to 24 hrs by NCCLS method; how it was run: as §2
# [35] = system: Staphylococcus epidermidis; assay: Antibacterial activity against methicillin-sensitive Staphylococcus epidermidis 10-15 after 18 to 24 hrs by NCCLS method; how it was run: as §1
# Escherichia coli [36] = assay: Antibacterial activity against extended spectrum beta-lactamases producing Escherichia coli 10-3 after 18 to 24 hrs by NCCLS method; how it was run: as §2
# Pseudomonas aeruginosa [37] = assay: Antibacterial activity against Pseudomonas aeruginosa 10-12 after 18 to 24 hrs by NCCLS method; how it was run: as §2
# Escherichia coli [38] = assay: Antibacterial activity against Escherichia coli 10-1 after 18 to 24 hrs by NCCLS method; how it was run: as §2
# Staphylococcus aureus [39] = assay: Ratio of compound MIC to ciprofloxacin MIC for Staphylococcus aureus ATCC 2592
# Enterococcus faecalis [40] = assay: Ratio of compound MIC to ciprofloxacin MIC for Enterococcus faecalis 10-7
# [41] = system: Staphylococcus epidermidis; assay: Ratio of compound MIC to ciprofloxacin MIC for methicillin-sensitive Staphylococcus epidermidis 10-11
# Streptococcus pneumoniae [42] = assay: Ratio of compound MIC to ciprofloxacin MIC for Streptococcus pneumoniae 10-6
# Enterococcus faecium [43] = assay: Ratio of compound MIC to ciprofloxacin MIC for Enterococcus faecium 10-6
# Streptococcus pneumoniae [44] = assay: Ratio of compound MIC to ciprofloxacin MIC for Streptococcus pneumoniae 10-1
# Enterococcus faecium [45] = assay: Ratio of compound MIC to ciprofloxacin MIC for Enterococcus faecium 10-9
# Staphylococcus aureus [46] = assay: Ratio of compound MIC to ciprofloxacin MIC for methicillin-sensitive Staphylococcus aureus 10-14
# Staphylococcus aureus [47] = assay: Ratio of compound MIC to ciprofloxacin MIC for methicillin-sensitive Staphylococcus aureus 10-11
# Enterococcus faecalis [48] = assay: Ratio of compound MIC to ciprofloxacin MIC for Enterococcus faecalis 10-6
# [49] = system: Staphylococcus epidermidis; assay: Ratio of compound MIC to ciprofloxacin MIC for methicillin-sensitive Staphylococcus epidermidis 10-15
# Staphylococcus aureus [50] = assay: Ratio of compound MIC to ciprofloxacin MIC for methicillin-sensitive Staphylococcus aureus 10-13
# Enterococcus faecalis [51] = assay: Ratio of compound MIC to ciprofloxacin MIC for Enterococcus faecalis 10-5
compound,measurement,setting,value
O=C(O)c1cn(C2CC2)c2cc(N3CCN(Cc4cc5c(cc4[N+](=O)[O-])OCO5)CC3)c(F)cc2c1=O,MIC,Staphylococcus aureus [1],32 µg/mL
same,MIC,Staphylococcus aureus [2],0.5 µg/mL
same,MIC,Enterococcus faecalis [3],32 µg/mL
same,MIC,Pseudomonas aeruginosa [4],2 µg/mL
same,MIC,Klebsiella pneumoniae [5],> 128 µg/mL
same,MIC,Escherichia coli [6],> 128 µg/mL
same,MIC,[7],2 µg/mL
same,MIC,[8],16 µg/mL
same,MIC,Enterococcus faecalis [9],32 µg/mL
same,MIC,Streptococcus pneumoniae [10],16 µg/mL
same,MIC,Pseudomonas aeruginosa [11],1 µg/mL
same,MIC,Staphylococcus aureus [12],32 µg/mL
same,MIC,Staphylococcus aureus [13],0.5 µg/mL
same,MIC,Streptococcus pneumoniae [14],2 µg/mL
same,MIC,Klebsiella pneumoniae [15],64 µg/mL
same,MIC,Staphylococcus aureus [16],32 µg/mL
same,MIC,Klebsiella pneumoniae [17],> 128 µg/mL
same,MIC,Escherichia coli [18],1 µg/mL
same,MIC,Klebsiella pneumoniae [19],2 µg/mL
same,MIC,Escherichia coli [20],8 µg/mL
same,MIC,Pseudomonas aeruginosa [21],0.5 µg/mL
same,MIC,Klebsiella pneumoniae [22],> 128 µg/mL
same,MIC,Staphylococcus aureus [23],1 µg/mL
same,MIC,Escherichia coli [24],8 µg/mL
same,MIC,[25],1 µg/mL
same,MIC,Klebsiella pneumoniae [26],> 128 µg/mL
same,MIC,[27],32 µg/mL
same,MIC,Escherichia coli [28],0.125 µg/mL
same,MIC,Enterococcus faecium [29],2 µg/mL
same,MIC,Pseudomonas aeruginosa [30],4 µg/mL
same,MIC,Enterococcus faecium [31],16 µg/mL
same,MIC,Pseudomonas aeruginosa [32],1 µg/mL
same,MIC,Enterococcus faecalis [33],64 µg/mL
same,MIC,Staphylococcus aureus [34],1 µg/mL
same,MIC,[35],16 µg/mL
same,MIC,Escherichia coli [36],> 128 µg/mL
same,MIC,Pseudomonas aeruginosa [37],1 µg/mL
same,MIC,Escherichia coli [38],32 µg/mL
COc1ccc(CN2CCN(c3cc4c(cc3F)c(=O)c(C(=O)O)cn4C3CC3)CC2)cc1,MIC,Staphylococcus aureus [1],16 µg/mL
same,Ratio,Staphylococcus aureus [39],2
same,MIC,Staphylococcus aureus [2],0.125 µg/mL
same,MIC,Enterococcus faecalis [3],8 µg/mL
same,MIC,Pseudomonas aeruginosa [4],4 µg/mL
same,MIC,Klebsiella pneumoniae [5],> 128 µg/mL
same,Ratio,Enterococcus faecalis [40],2
same,MIC,Escherichia coli [6],> 128 µg/mL
same,MIC,[7],1 µg/mL
same,MIC,[8],8 µg/mL
same,MIC,Enterococcus faecalis [9],4 µg/mL
same,Ratio,[41],2
same,MIC,Streptococcus pneumoniae [10],16 µg/mL
same,MIC,Pseudomonas aeruginosa [11],4 µg/mL
same,MIC,Staphylococcus aureus [12],4 µg/mL
same,MIC,Staphylococcus aureus [13],0.06 µg/mL
same,Ratio,Streptococcus pneumoniae [42],2
same,MIC,Streptococcus pneumoniae [14],1 µg/mL
same,MIC,Klebsiella pneumoniae [15],> 128 µg/mL
same,Ratio,Enterococcus faecium [43],2
same,Ratio,Streptococcus pneumoniae [44],2
same,MIC,Staphylococcus aureus [16],16 µg/mL
same,MIC,Klebsiella pneumoniae [17],> 128 µg/mL
same,MIC,Escherichia coli [18],8 µg/mL
same,Ratio,Enterococcus faecium [45],2
same,MIC,Klebsiella pneumoniae [19],4 µg/mL
same,MIC,Escherichia coli [20],8 µg/mL
same,Ratio,Staphylococcus aureus [46],2
same,MIC,Pseudomonas aeruginosa [21],2 µg/mL
same,Ratio,Staphylococcus aureus [47],2
same,MIC,Klebsiella pneumoniae [22],> 128 µg/mL
same,MIC,Staphylococcus aureus [23],0.25 µg/mL
same,MIC,Escherichia coli [24],8 µg/mL
same,MIC,[25],0.5 µg/mL
same,Ratio,Enterococcus faecalis [48],2
same,MIC,Klebsiella pneumoniae [26],> 128 µg/mL
same,MIC,[27],8 µg/mL
same,Ratio,[49],2
same,Ratio,Staphylococcus aureus [50],2
same,MIC,Escherichia coli [28],0.125 µg/mL
same,MIC,Enterococcus faecium [29],1 µg/mL
same,MIC,Pseudomonas aeruginosa [30],4 µg/mL
same,Ratio,Enterococcus faecalis [51],2
same,MIC,Enterococcus faecium [31],16 µg/mL
same,MIC,Pseudomonas aeruginosa [32],4 µg/mL
same,MIC,Enterococcus faecalis [33],32 µg/mL
same,MIC,Staphylococcus aureus [34],0.25 µg/mL
same,MIC,[35],8 µg/mL
same,MIC,Escherichia coli [36],> 128 µg/mL
same,MIC,Pseudomonas aeruginosa [37],2 µg/mL
same,MIC,Escherichia coli [38],> 128 µg/mL
